Screening results deposited in PubChem BioAssay by Broad Institute.
S100A4 inh HTS – inhibitors of human S100A4 binding to myosin IIA peptide; P26447; S100A4/TAMRA-MyoIIA peptide fluorescence polarization; inhibition, % at 10.7 µM; 360,000 tested, 0.14% active; AID 652163;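 active means mean inhibition of at least 70% across replicates, with every replicate also reaching that level; inconclusive means mean inhibition reaches 70% but some replicates fall short; inactive means mean inhibition below 70%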
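Compound dosing: one dose per compound; test system: human S100A4 monomer with TAMRA-labelled myosin IIA peptide; probe or stimulus: TAMRA-labelled myosin IIA heavy-chain peptide probe, 5 nM; medium: HEPES buffer with Ca2+, pH 7.2; schedule: 5 min incubation before reading; benchmarks: neutral control DMSO, positive control TFP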
XiGFP reactiv – activators of X-chromosome reactivation in mouse fibroblasts | XiGFP mouse fibroblasts, % GFP-positive cells imaging, 3 d; cells co-treated with 5-aza-dC sensitizer; scaled so ellipticine positive control = 100% | activation, % at 7.58 µM | 360,000 tested, 0.055% active;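 active means mean normalized replicate activation at least 10% and every replicate at or above 10%; inconclusive means only one of the two criteria met; inactive means mean below 10% and not all replicates reach 10%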;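 further: 0% = median of on-plate neutral control wells and 100% = ellipticine 6 µM median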
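assay system = SV40-immortalized XiGFP fibroblast cells, line 68-5-11 | buffer or medium = DMEM plus 5-aza-dC sensitizer | doses = single-point pinned compound dosing | times = 3-day compound exposure, then 15 min fixation at room temperature | benchmarks = positive control ellipticine, 6 µM final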
Casp6 inh – inhibitors of human caspase-6; P55212; 350,000 tested, 0.53% active; AID 686996; purified caspase-6, Z-VEID-R110 cleavage fluorescence; inhibition, % at 12.5 µM;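 active means mean inhibition across replicates at least about 35%, with every replicate also reaching that limit, limit read from the data; inconclusive means only one of the two criteria met; inactive means neither criterion met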;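 further: 0% = median of neutral control wells and 100% = no fluorescence left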
RAD54 inh – blocks human RAD54 Holliday junction branch migration; FAM/BHQ fluorescence; Q92698; 360,000 tested, 0.14% active; inhibition, % at 10.4 µM;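 active means mean normalized replicate activity at least 40 and at least half of replicates scoring 40 or more; inconclusive means only one of the two criteria met; inactive means mean below 40 and under half of replicates reaching 40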;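 further: 0% = median of neutral control wells and 100% = median of positive control wells; inhibitors cause a drop in the FAM fluorescence signal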
Target sequence (Q92698 whole entry, looked up): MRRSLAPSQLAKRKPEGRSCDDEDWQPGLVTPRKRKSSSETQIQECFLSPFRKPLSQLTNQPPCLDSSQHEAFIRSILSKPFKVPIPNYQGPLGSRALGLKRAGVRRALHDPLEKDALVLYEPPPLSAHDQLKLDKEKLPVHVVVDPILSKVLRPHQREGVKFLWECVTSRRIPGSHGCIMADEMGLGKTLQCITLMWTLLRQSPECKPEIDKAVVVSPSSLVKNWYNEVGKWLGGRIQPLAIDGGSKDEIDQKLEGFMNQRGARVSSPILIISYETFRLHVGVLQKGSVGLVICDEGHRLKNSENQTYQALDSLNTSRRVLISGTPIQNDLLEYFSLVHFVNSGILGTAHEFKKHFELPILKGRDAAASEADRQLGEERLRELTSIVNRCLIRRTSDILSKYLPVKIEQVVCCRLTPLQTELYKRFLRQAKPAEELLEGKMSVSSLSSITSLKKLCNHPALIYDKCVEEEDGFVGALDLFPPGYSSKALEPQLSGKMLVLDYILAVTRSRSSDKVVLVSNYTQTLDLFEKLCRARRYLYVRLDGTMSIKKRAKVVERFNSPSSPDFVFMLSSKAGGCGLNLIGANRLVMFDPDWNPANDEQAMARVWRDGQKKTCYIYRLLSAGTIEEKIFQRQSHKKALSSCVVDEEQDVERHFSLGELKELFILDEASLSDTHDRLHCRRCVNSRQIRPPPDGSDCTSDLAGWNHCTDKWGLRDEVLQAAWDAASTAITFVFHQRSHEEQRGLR
RAD52 anneal inh – inhibitors of human RAD52 DNA annealing; P43351; recombinant RAD52 DNA annealing, FRET fluorescence; inhibition, % at 18.7 µM; 360,000 tested, 0.46% active; AID 651710;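 active means every replicate showing at least 50% inhibition; inconclusive means mean inhibition at least 50% but not in every replicate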
AF4-AF9 inh – inhibitors of human MLL-AF4/AF9 interaction. AlphaScreen, biotin-AF4 peptide binding to FLAG-AF9. inhibition, % at 10 µM. 350,000 tested, 0.47% active. AID 651704;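 active means every replicate reaching a set inhibition limit, whatever the replicate mean, cut at about 25% in these data; inconclusive means mean inhibition reaches that limit but some replicates miss it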;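 further: 0% = plate neutral control median and 100% = total signal loss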
* hit, by the source's call; ? = inconclusive; / = not tested or not shown; ! = a repeat was not active. Shown are actives, neighbours in structure and some others; about 1.3% of the full set was active somewhere.

SMILES | S100A4 inh HTS | XiGFP reactiv | Casp6 inh | RAD54 inh | RAD52 anneal inh | AF4-AF9 inh
CC=Cc1ccc2n(c1=O)C[C@@H]1[C@@H](CO)[C@H](C(=O)NCc3ccc4c(c3)OCO4)[C@H]2N1C(C)=O (mixture of isomers) | 125* | 0 | -9 | 11 | 2 | -3
COc1cccc(-c2nc(N3CCCCC3C)c3ccccc3n2)c1O (stereo not given) | / | / | / | 5 | / | /
CN(C)CC#Cc1ccc([C@@H]2[C@H]3CN(C(=O)c4cccnc4)CC(=O)N3[C@H]2CO)cc1 | / | 0 | / | / | / | /
C[C@@H]1CN([C@@H](C)CO)C(=O)c2cc(C#Cc3ccccc3)cnc2O[C@H]1CN(C)C(=O)c1ccccc1 | 1 | 0 | -1 | -2 | 6 | 0
O=C(/C=C/c1ccco1)Nc1scc(-c2ccccc2)c1C(=O)O | 0 | 0 | 44* | 1 | -22 | -6
O=C(NCC1CCCCC1)C1(CC2CC(c3cccc(Br)c3)=NO2)CCNCC1 (stereo not given) | -3 | 0 | -1 | -14 | -3 | 7
COc1ccc(CN(C)C[C@@H]2Oc3ccc(NC(=O)Nc4ccc(F)cc4)cc3C(=O)N([C@H](C)CO)C[C@H]2C)cc1 | -19 | -1 | -1 | 72* | 16 | 7
COc1ccc(CN(C)C[C@@H]2Oc3ccc(NC(=O)C4CC4)cc3C(=O)N([C@H](C)CO)C[C@H]2C)cc1 | 8 | 0 | -2 | 15 | 8 | -2
CN(C)CC(=O)Nc1ccc2c(c1)[C@H]1C[C@H](CC(=O)NCc3ccc(Cl)cc3)O[C@@H](CO)[C@H]1O2 | 2 | 0 | -2 | 5 | 15 | 1
CC(C)C(=O)C1=Cc2cc([N+](=O)[O-])ccc2OC1N1CCOCC1 (stereo not given) | 3 | 0 | 7 | 3 | 3 | -2
CCN(CC)c1ccc(C(NC(=O)C(C)C)c2ccc3cccnc3c2O)cc1 (stereo not given) | -2 | 0 | / | 8 | -14 | 29*
COc1ccc(NC(=O)N(C)C[C@H]2OCCCC[C@@H](C)Oc3ccc(NS(=O)(=O)c4cn(C)cn4)cc3C(=O)N([C@H](C)CO)C[C@@H]2C)cc1 | 4 | 0 | 60* | 5 | -3 | -5
Cc1ccc(S(=O)(=O)N2[C@@H]3CNC[C@H]2C3c2ccc(-c3ccc(C#N)cc3)cc2)cc1 (stereo not given in full) | -1 | 0 | 0 | / | 55* | -3
O=S(=O)(c1ccc(-c2ccccc2)cc1)N1[C@@H]2CNC[C@H]1C2c1ccc(-c2cccnc2)cc1 (stereo not given in full) | -16 | 0 | -2 | / | 66* | -3
CC1(C)CC(=O)C2=C(C1)NC(=O)CC2 | -2 | 0 | 38* | / | 0 | -4
Cc1ccccc1-c1ccc2c(c1)O[C@@H](CN(C)C)[C@H](C)CN([C@@H](C)CO)S2(=O)=O | 4 | 1 | 4 | 0 | 16 | 4
CCC(=O)N1CC[C@@H]2[C@H]1c1cc(-c3ccccc3F)ccc1N(C)[C@@H]2CO | 1 | 0 | 0 | 16 | -1 | -3
CC1(CC(=O)N/N=C/c2cc([N+](=O)[O-])c(O)cc2O)OCCO1 | 1 | 1 | 69* | / | -21 | -4
CC(C)NC(=O)N(C)C[C@H]1Oc2cc(C#C[C@@H](C)O)ccc2S(=O)(=O)N([C@@H](C)CO)C[C@H]1C | -5 | 0 | -2 | 6 | -13 | -2
COc1ccc(-c2sc(Nc3ccccc3)n[n+]2-c2ccc(F)cc2)cc1Br | -7 | 0 | -1 | -2 | -53 | 1
Nc1c(/C=C2/C=CC(=O)C(O)=C2)c(=O)nc2sc(CC(=O)N3CCCCC3)nn12 | -2 | 0 | 83* | -26 | -175 | -1
COc1ccc(-c2ccc(C3[C@H]4CNC[C@@H]3N4C(=O)Nc3cccc(OC)c3)cc2)cc1 (stereo not given in full) | -14 | 0 | 1 | / | 67*! | 0
CC(Cc1c[nH]c2ccccc12)C(=O)NCc1ccco1 (stereo not given) | -3 | 0 | 42* | 5 | -3 | 1
CCCCC(=O)NC(c1ccc(N(CC)CC)cc1)c1ccc2cccnc2c1O (stereo not given) | 1 | 0 | 4 | 3 | -5 | 20
COC1=C(N)C(=O)c2nc(C)ccc2C1=O | 2 | 0 | 56* | / | -23 | 11
SMILES | S100A4 inh HTS | XiGFP reactiv | Casp6 inh | RAD54 inh | RAD52 anneal inh | AF4-AF9 inh
CC(=Nc1ccc(Br)cc1)c1sc2ccccc2c1O | -10 | 0 | 2 | -18 | -5 | 0
CCCNC(=O)N1CC2(CN(CC3CCOCC3)C2)c2c(n(C)c3cc(OC)ccc23)[C@H]1CO | 0 | 1 | 0 | / | -10 | 0
O=C1CC(CC(=O)N/N=C/c2ccccc2[N+](=O)[O-])=NN1 | / | 0 | / | -2 | / | /
O=[N+]([O-])c1cc(O)c2ncccc2c1 | 3 | 0 | 47* | / | -17 | -4
CCOc1ccc(OCCSc2ccc(S(=O)(=O)N3CCN(C)CC3)cn2)cc1 | -1 | 0 | -1 | 2 | -5 | 27*
C[C@@H]1CN([C@H](C)CO)C(=O)c2cc(N(C)C)ccc2O[C@@H]1CN(C)Cc1ccccc1 | 31 | -1 | 1 | -3 | -6 | -1
COc1ccc2nc(C)cc(Nc3ccccc3OC)c2c1 | -3 | 0 | -5 | 4 | -12 | 2
Cc1c(O)cc2c(c1O)C(=O)CC(c1ccc(O)cc1)O2 (stereo not given) | 3 | / | 46* | -4 | -12 | 0
CC(C)[C@@H](C)NC(=O)N(C)C[C@H]1OCc2ccccc2-c2c(n(C)c3ccccc23)C(=O)N([C@H](C)CO)C[C@@H]1C | -8 | 0 | -1 | -2 | 14 | 7
Nc1c(/C=C2/C=CC(=O)C(O)=C2)c(=O)nc2sc(CC(=O)N3CCOCC3)nn12 | -3 | 0 | 28 | -6 | -176 | -9
C[n+]1c(-c2ccccc2)cc2c(=Cc3ccc([N+](=O)[O-])cc3)c3ccccc3n21 | -5 | 0 | 83* | / | 2 | 61*
COc1cc(NC(=O)c2ccc3c(SCC(=O)O)c4c(nc3c2)CCC4)cc(OC)c1OC | 0 | 0 | 9 | -11 | -4 | -7
